# OX1R antag-1: blocks the human orexin 1 receptor; 0.43% of 330,000 active; O43613; inhibition, % at 5 µM; CHO/OX1R cells, Fluo-8 calcium fluorescence, orexin A;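 active = inhibition above its plate's threshold, mean inhibition of all tested compounds on the plate plus 3 SD, cut at about 37% in these data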;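 also: 0% = orexin A challenge wells and 100% = SB-334867-A antagonist wells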
# CHO parental Ca: counter-screen for OX1R antagonists: effect in parental CHO cells; parental CHO-K1, ATP-induced calcium, Fluo-8 fluorescence; inhibition, % at 5.6 µM; 0.63% of 330,000 active; AID 463079;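 active = inhibition above that plate's mean sample inhibition plus 3 SD, cut at about 26% in these data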;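 also: 0% = ATP-challenged DMSO wells and 100% = DMSO wells without ATP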
#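 Assay system – parental CHO cells · Reagent – ATP stimulus · Detection – intracellular calcium via Fluo-8 no-wash fluorescent dye · Evaluation – percent inhibition of ATP-evoked calcium rise, normalized to controls · Controls – ATP wells versus no-ATP DMSO wells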
# V1R ag counter: counter-screen for oxytocin receptor agonists: human V1a receptor agonists; P37288; CHO-V1R cells, Fluo-8 calcium fluorescence, agonist mode; 0% DMSO, 100% 3 nM vasopressin; activation, % at 3 µM; 0.25% of 320,000 active;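 active = activation above the mean activation of all tested compounds plus 3 SD, per screening run, cut at about 20% in these data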;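 also: signal is peak over basal fluorescence ratio across a 100 second FLIPR read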
# Target sequence (P37288 whole entry, looked up): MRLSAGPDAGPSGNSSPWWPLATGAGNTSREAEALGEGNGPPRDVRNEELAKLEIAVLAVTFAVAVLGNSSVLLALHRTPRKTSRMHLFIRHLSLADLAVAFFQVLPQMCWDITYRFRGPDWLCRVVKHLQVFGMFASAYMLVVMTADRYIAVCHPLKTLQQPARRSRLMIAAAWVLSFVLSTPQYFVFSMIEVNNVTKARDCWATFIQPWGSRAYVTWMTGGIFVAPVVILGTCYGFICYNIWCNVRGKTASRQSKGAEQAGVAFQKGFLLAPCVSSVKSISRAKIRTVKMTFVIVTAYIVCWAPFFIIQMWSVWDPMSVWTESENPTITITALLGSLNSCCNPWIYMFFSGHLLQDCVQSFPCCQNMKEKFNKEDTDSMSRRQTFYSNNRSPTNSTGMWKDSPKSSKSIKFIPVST
# OXTR potentiate: potentiates the human oxytocin receptor response. AID 2445. P30559. 0.061% of 320,000 active. activation, % at 3 µM. CHO-OTR cells, Fluo-8 calcium fluorescence, potentiator mode; 0% = oxytocin EC15, 100% = EC100;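 active = activation above that plate's cutoff, the mean activation of tested compounds plus 3 SD, cut at about 6.6% in these data, passing the limit was not always enough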;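 also: 100% uses oxytocin at 75 nM as the full agonist control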
#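 Assay system: CHO-OTR cells, human receptor / Also added: oxytocin at about EC15, sub-maximal agonist stimulus / Dosing: single dose, 3.0 µM nominal final compound concentration / Incubation: 6 min pre-incubation, 100 s read / Technique: Fluo-8 calcium dye fluorescence / Read-out: % activation vs EC15 and EC100 oxytocin / Benchmarks: EC15 oxytocin low, 75 nM oxytocin high / Replicates: singlicate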
# OXTR ag: human OXTR agonism. P30559. CHO-OTR cells, Fluo-8 calcium fluorescence; normalized: DMSO 0%, oxytocin 100%. activation, % at 3 µM. 0.32% of 320,000 active. AID 2435;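 active = activation above the mean of all tested compounds plus 3 SD, cutoff set per screening run, cut at about 20% in these data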;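 also: peak over basal fluorescence ratio from a 100 s FLIPR kinetic read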
# OX1R antag-2: antagonists of human orexin 1 receptor (OX1R). O43613. OX1R-expressing cells, FRET antagonist read-out. inhibition, % at 6.6 µM. 1.8% of 330,000 active; in the data active = inhibition mostly above about 38%, no sharp cut-off; inactive = mostly below about 40%;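 also: 0% = agonist challenge alone and 100% = reference antagonist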
# OX1R HTRF conf: OX1R (human) antagonism, HTRF confirmed; shares compounds with OX1R antag-2; OX1R-expressing cells, HTRF antagonist assay; inhibition, % at 6.6 µM; 49% of 1,800 active; AID 492964; in the data active = inhibition above about 55%;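 also: CHO cells expressing OX1R stimulated with orexin A at about EC80; 0% = agonist challenge alone and 100% = reference antagonist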
# CHO-K1 HTRF: counter-screen for OX1R antagonists: effect in parental CHO-K1 cells; inhibition, % at 6.6 µM; HTRF counterscreen; shares compounds with OX1R antag-2; 48% of 1,800 active; in the data active = inhibition above about 17%;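 also: 0% = agonist challenge with vehicle and 100% = vehicle alone without agonist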
# * hit, by the source's call; / = no result given. Compounds with a hit are over-represented: about 2.7% of the library has one in this group of screens.
SMILES,OX1R antag-1,CHO parental Ca,V1R ag counter,OXTR potentiate,OXTR ag,OX1R antag-2,OX1R HTRF conf,CHO-K1 HTRF
Cc1cc(NC(=O)CSc2nnc(-c3ccccc3F)n2N)no1,0.7,-4.1,1.7,2.6,0.3,9.2,/,/
Cc1ccc(NC(=S)NNC(=O)c2ccccc2O)c(C)c1,3.9,12.4,10.8,-31.4,12.6,67.5,/,/
CCN(C(=O)CN1C(=O)c2ccc([N+](=O)[O-])cc2C1=O)C1CCS(=O)(=O)C1 (stereo unspecified),-4.7,5.8,0.3,-7.0,0.3,90.5*,63.8*,73.7*
COc1cc(/C=C2\CCCc3c2nc2ccccc2c3C(=O)O)cc(OC)c1O,-13.1,-5.0,0.7,-10.3,0.5,10.0,/,/
CCN1C(=O)CC(N2CCN(c3ccc(OC)cc3)CC2)C1=O (stereo unspecified),1.4,1.9,0.1,-2.9,1.0,3.5,/,/
COc1cccc(/C=C2/SC(=S)N(CC(=O)NNC(=O)c3ccccc3OC)C2=O)c1,-7.2,-6.3,1.0,2.6,0.3,86.0*,96.2*,3.3
O=C(NCC1CCCO1)c1ccc(C(=O)NCC2CCCO2)cc1 (stereo unspecified),-5.3,8.0,0.5,0.9,-0.5,17.7,/,/
O=c1[nH]c(=O)c2nc3c4ccccc4c4ccccc4c3nc2[nH]1,-19.8,1.9,1.1,-2.3,-0.6,36.5,/,/
O=C(NCc1ccncc1)C(=O)NC1CC1,4.9,-0.1,1.6,-3.4,1.5,20.6,/,/
CNS(=O)(=O)c1cccc(C(=O)OCC(=O)NC2CCCC(C)C2C)c1 (stereo unspecified),-7.4,-7.9,1.0,0.5,2.0,1.1,/,/
Cc1ccc(S(=O)(=O)N2[C@@H](c3ccc(Cl)cc3)C(C(=O)O)=CC[C@H]2c2ccc(C(C)C)cc2)cc1,-8.3,-1.2,0.6,-4.5,-0.1,16.1,/,/
CN1CCc2cc3c(c4c2[C@H]1[C@H](O)c1ccccc1-4)OCO3,-17.4,-0.9,-0.2,-2.5,-0.1,119.2*,66.0*,35.3*
COc1ccc(NC(=O)CSc2nc3c(c(-c4cccs4)c2C#N)CN(C)CC3)cc1OC,-11.8,-8.1,0.0,-4.2,-0.4,6.6,/,/
O=C1c2ccccc2S(=O)(=O)c2cc(C(=O)N3CCC(N4CCCC4)CC3)ccc21,-12.8,-6.0,0.5,-5.8,-0.6,101.0*,44.6,87.6*
O=C(NCC1CCCO1)C(=O)N/N=C/c1ccc(OCc2ccccc2Cl)cc1 (stereo unspecified),-12.3,-11.9,0.1,-4.9,0.2,11.5,/,/
Oc1ccc(-c2csc(-c3cccnc3)n2)cc1O,-18.8,-17.7,0.5,-6.4,2.2,9.9,/,/
CCC(=O)Nc1ccc2oc(-c3ccccc3Br)nc2c1,22.9,5.2,0.9,-18.4,-0.2,84.3*,51.0,0.2
CC(C)C(=O)Nc1ccc(C(=O)Nc2ccc(S(=O)(=O)N3CCOCC3)cc2)cc1,-2.6,-11.9,-0.1,-1.3,1.1,3.8,/,/
Cc1cccc(-n2c(SCC(=O)c3c(N)n(C4CC4)c(=O)[nH]c3=O)nnc2N2CCOCC2)c1,-0.5,-4.8,-0.4,-2.5,0.7,-1.8,/,/
CCCc1cc(=O)oc2c(CN3CCCC3)c(O)ccc12,-23.7,-14.1,-0.3,0.3,0.6,94.4*,14.5,1.4
CN(CC(=O)Nc1cccc(F)c1)CC(=O)NC(c1ccccc1)c1ccccc1,3.9,-27.6,0.8,0.5,-1.3,8.6,/,/
Cc1cc(N2O[C@H]3C=C[C@@H]2C3)no1,4.4,-2.5,/,/,/,10.1,/,/
CCN1CCc2c(C#N)c(N3CCOCC3)nc(NCCO)c2C1,-1.4,1.4,0.9,-4.7,0.8,78.5*,7.0,-0.7
COC(=O)c1nc(C(=O)OC)c(C(=O)OC)nc1C(=O)OC,-10.1,-12.3,1.5,-5.4,-0.1,101.8*,48.8,22.0*
CC(NC(=O)COC(=O)c1ccc([N+](=O)[O-])s1)c1ccccc1 (stereo unspecified),-10.4,-9.5,0.4,-9.3,-0.4,81.3*,24.2,17.4*

# High-throughput results from PubChem BioAssay.
